From paper PMC10601058 (ACS Omega, 2023)

Assays:
[1] = MTT cytotoxicity assay on RAW 264.7; type: cell-based; conditions: mouse, RAW 264.7 cells
How it was run: (§1)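 Cells were maintained in DMEM with 10% FBS and 1% pen-strep at 37 °C, 5% CO2, to 80% confluence. They were seeded in 96-well plates and exposed to test compound at 25 μM for 24 h. Viability was determined by MTT and given as % viability, mean ± SD of two independent experiments.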

[2] = MTT cytotoxicity assay on HepG2; type: cell-based; conditions: human, HepG2 cells
How it was run: as §1

[3] = tested on: nitric oxide (NO) production in RAW 264.7 stimulated by LPS; assay: Nitric oxide inhibition in RAW 264.7 induced by LPS; type: cell-based; conditions: Mus musculus, RAW264.7, 24 h, read-out: no. inhibition %
How it was run: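 Mouse RAW 264.7 cells at 1 × 10^6 cells/mL were treated with test compound at 10 μM or L-NAME at 250 μM. After 1 h, 1 μg/mL LPS was added for 24 h. Supernatant nitrite was measured with Griess reagent at 540 nm against a standard curve run alongside the samples.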

pin-1 = conditions: read-out: IC50 (pin-1); cited from earlier work
HepG2 = conditions: dose of 100 μM; cited from earlier work

CC(=O)O[C@@H]1CC[C@@]2(C)[C@@H](CC[C@]3(C)[C@@H]2C(=O)C=C2[C@@H]4[C@@H](C)[C@H](C)CC[C@]4(C)CC[C@]23C)[C@@]1(C)C(=O)O [compound 1, 3-acetyl-11-keto-β-boswellic acid]
viability at 24 h, 25 µM [1]: 92 ± 1.2%
viability at 24 h, 25 µM [2]: 86 ± 2.6%
inhibition at 10 µM [3]: 74 ± 0.1%
IC50 (pin-1): 50 µM

Cc1ccc(C(C)C)c(O)c1 [thymol]
effect on APAP hepatotoxicity in HepG2 (HepG2): ameliorated APAP hepatotoxicity

COC(=O)[C@@H](N)CCCNC(N)=N[N+](=O)[O-] [L-NAME, L-NG-nitro arginine methyl ester]
inhibition at 250 µM [3]: 84.76 ± 0.4%
